Results as given in ChEMBL document CHEMBL4765352, “Discovery of AdipoRon analogues as novel AMPK activators without inhibiting mitochondrial complex I” (Eur J Med Chem, 2020).
Activity calls are given as the source filed them. No cut-off for these calls is given here.

Key:
[1] = Metabolic stability in human liver microsomes assessed as half life preincubated for 5 mins followed by NADPH addition and measured up to 45 mins by LC/MS analysis; assay type: ADME, Microsome; conditions: time 50 min
In short: (§1)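 Compound was preincubated with mouse (ICR/CD-1) or human liver microsomes in potassium phosphate buffer at 37 °C for 5 min, then NADPH was added to start the reaction. Samples were quenched with acetonitrile containing tolbutamide internal standard at 0, 5, 15, 30 and 45 min. Parent compound measured by LC/MS; ketanserin served as control.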

[2] = Toxicity in C57BL/6 mouse assessed as change in heart weight/body weight ratio at 50 to 200 mg/kg, ig administered for 4 weeks; assay type: organism-based; conditions: in vivo, po, 672 h, dose 50-200 mg/kg
In short: (§2)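 Male C57BL/6 mice (6 per group) given 50, 100 or 200 mg/kg intragastrically daily for 4 weeks. Saline-perfused hearts were weighed and examined for gross morphology, with representative hearts chosen by similar body weight. Heart weight was expressed relative to body weight and to tibia length.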

Huh-7 = test: Activation of AMPK in human HuH-7 cells assessed as increase in ACC phosphorylation at 1 to 20 uM measured after 2 to 12 hrs by Western blotting analysis; assay type: cell-based; conditions: filed as activator, dose 1-20 µM, time 2-12 hrs
In short: (§3)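 HepG2 and HuH-7 cells in medium with 10% FBS and penicillin/streptomycin at 37 °C, 5% CO₂. Treated with a range of concentrations for 2 h, or with 10 μM over a time course. Cells lysed in RIPA buffer with protease/phosphatase inhibitors; ~30 µg protein per lane blotted for p-AMPK, AMPK, p-ACC, ACC, with GAPDH or β-actin as loading control. Detected by ECL.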

Mus musculus [3] = test: Antihyperglycemic activity in db/db mouse assessed as improved insulin resistant at 100 mg/kg, ig administered once daily for 9 weeks by ITT; assay type: functional, organism-based
In short: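 db/db mice dosed from 5 weeks of age with 100 mg/kg/day in 0.5% methylcellulose vehicle, for 9 weeks. After a 6 h fast, insulin was injected i.p. at 1.5 mU/g body weight and tail-vein blood glucose followed. Data given as mean ± SEM and compared by two-way ANOVA.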

[4] = Inhibition of mitochondrial complex 1 in human HepG2 cells assessed as increase in AMP/ATP ratio at 10 uM; assay type: cell-based; conditions: hepg2, 10 µM
In short: (§4)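 HepG2 cells treated with 10 μM or 0.5 μM compound, or DMSO. Cellular ADP:ATP and AMP:ATP ratios were measured. Three replicates, given as mean ± SD and compared by Student's t test.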

[5] = Inhibition of mitochondrial complex 1 in human HepG2 cells assessed as increase in ADP/ATP ratio at 10 uM; assay type: cell-based; conditions: hepg2, 10 µM; in short: as §4
HepG2 [6] = test: Cytotoxicity against human HepG2 cells assessed as reduction in cell viability at 10 to 20 uM incubated for 72 hrs by MTT assay; assay type: cell-based; conditions: hepg2, 72 h, dose 10-20 µM
In short: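 MTT viability assay in C2C12, HepG2 and A549 cells. Exposure was 24 h or 72 h for C2C12 and 72 h for HepG2 and A549. Three replicates per group, compared with the 0 μM group by Student's t test.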

HepG2 [7] = test: Activation of AMPK in human HepG2 cells assessed as increase in AMPK phosphorylation at 1 to 20 uM measured after 2 to 12 hrs by Western blotting analysis; assay type: cell-based; conditions: filed as activator, dose 1-20 µM, time 2-12 hrs; in short: as §3
HepG2 [8] = test: Activation of AMPK in human HepG2 cells assessed as increase in ACC phosphorylation at 1 to 20 uM measured after 2 to 12 hrs by Western blotting analysis; assay type: cell-based; conditions: filed as activator, dose 1-20 µM, time 2-12 hrs; in short: as §3
[9] = Metabolic stability in ICR/CD-1 mouse liver microsomes assessed as half life preincubated for 5 mins followed by NADPH addition and measured up to 45 mins by LC/MS analysis; assay type: ADME, Microsome; conditions: time 50 min; in short: as §1
[10] = Induction of glucose consumption in mouse C2C12 cells at 10 uM measured after 12 hrs by glucose oxidase method (reference value: 100 %); assay type: functional
In short: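 Differentiated C2C12 myotubes were switched to DMEM containing 2.75 g/L glucose and treated for 12 h at 37 °C, with cell-free blank wells as reference. Glucose left in the medium was measured by the GOD-POD method at 570 nm. Consumption was derived by subtraction and expressed as percentage of the DMSO group.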

C2C12 [11] = test: Activation of AMPK in mouse C2C12 cells assessed as increase in ACC phosphorylation measured after 2 hrs by Western blotting analysis; assay type: cell-based; conditions: filed as activator, dose 0.1-20 µM
In short: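 C2C12 myoblasts differentiated in DMEM with 2% horse serum for 5-7 days until myotubes formed. Treated for 2 h, either at 10 μM or across a concentration range, or at 10 μM over a time course. RIPA lysates (~30 µg protein) blotted for p-AMPK/AMPK and p-ACC/ACC, detected by ECL. The p-AMPK/AMPK ratio is expressed as fold of the DMSO vehicle.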

Mus musculus [12] = test: Antihyperglycemic activity in db/db mouse assessed as reduction in fasting blood glucose level at 100 mg/kg, ig administered once daily for 2 to 6 weeks; assay type: functional, organism-based; conditions: time 2-6 weeks
In short: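 db/db mice, 5 weeks old, grouped by matching baseline blood glucose and body weight. Dosed intragastrically once daily at 100 mg/kg in 0.5% methylcellulose; vehicle-treated db/db and db/m mice served as controls. Body weight and fasting blood glucose measured weekly. Serum ALT and AST measured after 10 weeks. Data given as mean ± SEM.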

H9c2 = test: Activation of AMPK in rat H9C2 cells assessed as increase in phosphorylation of AMPK at 1 to 20 uM incubated for 1 to 24 hrs by Western blot analysis; assay type: cell-based; conditions: dose 1-20 µM, time 1-24 hrs
In short: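 Rat cardiac H9C2 cells treated with a concentration range for 2 h or 4 h, or with 10 μM over a time course. Lysates blotted for phosphorylated and total AMPK and ACC, detected by ECL.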

[13] = Induction of cardiac hypertrophy in db/db mouse at 100 mg/kg, ig administered for 10 weeks; assay type: organism-based; conditions: in vivo, po, 1680 h
[14] = Metabolic stability in ICR/CD-1 mouse liver microsomes assessed as compound remaining preincubated for 5 mins followed by NADPH addition and measured up to 45 mins by LC/MS analysis; assay type: ADME, Microsome; conditions: time 50 min, read-out: Stabilty; in short: as §1
Mus musculus [15] = test: Hypoglycemic activity in 6 hrs fasted ig dosed normal lean C57BL/6 mouse assessed as improved glucose tolerance pretreated for 2 hrs followed by glucose challenge and measured up to 90 mins post glucose challenge starting from 120 mins prior to […] by IPGTT; assay type: functional, organism-based; conditions: dose 25-100 mg/kg, time 210.0 min
In short: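 C57BL/6 mice (male, 8-10 weeks, n=6 per group) fasted 6 h, then given compound or vehicle intragastrically. Two hours later, 20% glucose was injected i.p. at 2 g/kg. Tail-vein glucose read by glucometer at -120, 0, 20, 40, 60 and 90 min, and net AUC calculated. Doses were 25, 50 and 100 mg/kg.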

C2C12 [16] = test: Activation of AMPK in mouse C2C12 cells assessed as increase in AMPK phosphorylation in presence of CaMKKbeta inhibitor STO-609; assay type: cell-based; conditions: filed as activator
[17] = Toxicity in C57BL/6 mouse assessed as change in gross morphology of heart at 50 to 200 mg/kg, ig administered for 4 weeks; assay type: organism-based; conditions: in vivo, po, 672 h, dose 50-200 mg/kg; in short: as §2

half-life [1]: 1.62 h
half-life [9]: 0.6 h
remaining at 0.75 h [14]: 39%
Structure (SMILES): CC(C)(Oc1ccc(Cl)cc1)C(=O)Nc1ccc(OCc2ccc(C#N)cc2)cc1
Activity [2]: Non-Toxic
Activity (Huh-7): Active
Activity (Mus musculus [3]): Active
inhibition (INH) [4]: Not Active
inhibition (INH) [5]: Not Active
Activity (HepG2 [6]): Toxic
Activity (HepG2 [7]): Active
Activity (HepG2 [8]): Active
Activity [10]: 151.8%
Activity (C2C12 [11]): Dose-dependent effect
Activity (Mus musculus [12]): Active
Activity (H9c2): inactive
Activity [13]: Non-Toxic
Activity (Mus musculus [15]): Dose-dependent effect
Activity (C2C12 [16]): Active
Activity [17]: Non-Toxic
